Bioassay records from PubChem.
OX1R antag-1: blocks the human orexin 1 receptor; O43613; OX1R-expressing cells, FRET antagonist read-out; inhibition, % at 6.6 µM; hit rate 1.8% among 330,000; AID 485270; in the data active = inhibition mostly above about 38%, no sharp cut-off; inactive = mostly below about 40%
Target sequence (O43613 whole entry, looked up): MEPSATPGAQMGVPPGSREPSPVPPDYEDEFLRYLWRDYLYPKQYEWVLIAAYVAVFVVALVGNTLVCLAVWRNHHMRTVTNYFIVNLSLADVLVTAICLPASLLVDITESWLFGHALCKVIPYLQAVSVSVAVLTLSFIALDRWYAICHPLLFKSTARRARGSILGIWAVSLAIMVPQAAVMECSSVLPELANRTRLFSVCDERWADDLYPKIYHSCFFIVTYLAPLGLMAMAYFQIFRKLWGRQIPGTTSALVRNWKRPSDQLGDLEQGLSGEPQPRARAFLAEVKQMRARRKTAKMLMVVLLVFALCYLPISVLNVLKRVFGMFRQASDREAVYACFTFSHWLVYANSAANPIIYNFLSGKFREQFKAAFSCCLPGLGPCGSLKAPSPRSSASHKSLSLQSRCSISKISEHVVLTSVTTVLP
GPR7 antag: human neuropeptides B/W receptor 1 antagonism; GPR7-expressing cells, fluorescence antagonist assay; inhibition, % at 4.4 µM; P48145; hit rate 1.1% among 290,000; AID 1861; in the data active = inhibition above about 16%, passing the limit was not always enough;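 also: cells stimulated with the agonist NPW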
CHO parental Ca: signal in parental CHO cells, OX1R antagonist counter-screen; inhibition, % at 5.6 µM; parental CHO-K1, ATP-induced calcium, Fluo-8 fluorescence; hit rate 0.63% among 330,000;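 active = inhibition above that plate's mean sample inhibition plus 3 SD, cut at about 26% in these data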
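test system = CHO parental line | reagent = ATP stimulus | measured by = intracellular calcium via Fluo-8 no-wash fluorescent dye | control set = ATP and no-ATP DMSO wells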
MPTP inh: blocks calcium-induced mitochondrial swelling. isolated mouse mitochondria, Ca2+ swelling absorbance, 30 min. inhibition, % at 10 µM. hit rate 1.4% among 360,000. AID 602449;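 active = inhibition of 50% or more, scaled per plate between neutral and stimulator controls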
OX1R antag-2: human HCRTR1 antagonism | CHO/OX1R cells, Fluo-8 calcium fluorescence, orexin A | inhibition, % at 5 µM | hit rate 0.43% among 330,000;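 active = inhibition above its plate's threshold, mean inhibition of all tested compounds on the plate plus 3 SD, cut at about 37% in these data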
MPTP counter: membrane potential counter-screen of mitochondrial pore inhibitors; inhibition, % at 10 µM; hit rate 78% among 5,000; shares compounds with MPTP inh; isolated mitochondria, Rhodamine 123 fluorescence; in the data active = inhibition above about 22%
MPTP abs DR: dose response confirmation of mitochondrial permeability transition pore inhibitors; shares compounds with MPTP inh; IC50, µM; hit rate 58% among 780; AID 651561; isolated mitochondria swelling, absorbance; in the data active = IC50 below about 20 µM
MPTP counter DR: MPTP inhibitor counter-screen activity, dose response | shares compounds with MPTP inh | isolated mitochondria counterscreen, fluorescence read-out | IC50, µM | hit rate 49% among 780; in the data active = IC50 below about 80 µM
Hits are given with their value. Only some compounds are listed: those with a hit (about 3.8% of all), similar ones and a draw of the others.

`COc1ccccc1CNC(=O)c1nn(-c2ccc(C)cc2)c(=O)c2c1c1ccccc1n2C` gave OX1R antag-1 inactive, GPR7 antag inactive, CHO parental Ca inactive, MPTP inh inactive and OX1R antag-2 inactive.
`Cc1nn(C)c(Nc2ccc(Br)cc2)c1Br` gave OX1R antag-1 inactive, GPR7 antag inactive, CHO parental Ca 71, MPTP inh 89, OX1R antag-2 40 and MPTP counter 76.
For CCOc1ccc(NS(=O)(=O)c2ccc(C(=O)NCC(c3ccc(OC)cc3)N3CCCC3)cc2)cc1 (configuration not stated) the results were OX1R antag-1 inactive, CHO parental Ca inactive, MPTP inh 85, OX1R antag-2 inactive, MPTP counter inactive, MPTP abs DR 9 and MPTP counter DR inactive.
For c1ccc(-c2nc(C3CCCCC3)c3ccccc3n2)cc1 the results were OX1R antag-1 inactive, CHO parental Ca inactive, MPTP inh inactive and OX1R antag-2 inactive.
Screening CCOc1ccccc1N(C(=O)c1snc(C(N)=O)c1N)C(C(=O)NC1CCCC1)c1cccs1 (configuration not stated) returned OX1R antag-1 inactive, GPR7 antag inactive, CHO parental Ca inactive, MPTP inh inactive and OX1R antag-2 inactive.
Screening CCCN1C(=O)/C(=C/c2ccc(C)o2)SC1=Nc1ccc(OCC)cc1 returned OX1R antag-1 inactive, GPR7 antag inactive, CHO parental Ca inactive, MPTP inh inactive and OX1R antag-2 inactive.
`Cc1cc(C(=O)NC2CCCc3c2cnn3-c2ccc(C(C)(C)C)cc2)nn1C` (configuration not stated) gave OX1R antag-1 inactive, GPR7 antag inactive, CHO parental Ca 51, MPTP inh 89, OX1R antag-2 inactive and MPTP counter 105.
For O=C(Nc1ccc2c(c1)CCC2)C1CCN(c2c3c(nc4ncnn24)CCC3)CC1 the results were OX1R antag-1 inactive, GPR7 antag inactive, CHO parental Ca inactive, MPTP inh inactive and OX1R antag-2 inactive.
CCOC(=O)c1cccnc1NC(=O)c1ccccc1 was read as OX1R antag-1 inactive, GPR7 antag inactive, CHO parental Ca inactive, MPTP inh inactive and OX1R antag-2 inactive.
`Cc1onc(-c2ccccc2)c1C(=O)NC(=S)NNC(=O)c1ccccc1O` gave OX1R antag-1 inactive, GPR7 antag inactive, CHO parental Ca inactive, MPTP inh 95, OX1R antag-2 inactive and MPTP counter inactive.
`CC1=C(C)/C(=N\OS(=O)(=O)c2ccc(C)cc2)C=CC1=O` gave OX1R antag-1 82, GPR7 antag 60, CHO parental Ca 68, MPTP inh 98, OX1R antag-2 58 and MPTP counter 104.
Screening Cc1cc(C(=O)N/N=C/c2ccc(Cl)c([N+](=O)[O-])c2)c(C)n1-c1ccc(F)cc1 returned OX1R antag-1 inactive, GPR7 antag inactive, CHO parental Ca inactive, MPTP inh inactive and OX1R antag-2 inactive.
Screening CCCCCCn1c(=O)c(-c2ccccc2)c(O)c2ccccc21 returned OX1R antag-1 inactive, GPR7 antag inactive, CHO parental Ca inactive, MPTP inh inactive and OX1R antag-2 inactive.
Screening Cc1[nH]c2ccccc2c1/C=C(\C#N)S(=O)(=O)c1ccccc1 returned OX1R antag-1 inactive, GPR7 antag inactive, CHO parental Ca inactive, MPTP inh 72, OX1R antag-2 inactive and MPTP counter 61.
Screening O=C1NCCCN1Cc1ccc(F)cc1Cl returned GPR7 antag inactive and MPTP inh inactive.
For CC1CCN(C(=O)c2ncn3c2c(=O)[nH]c2cccnc23)CC1 the results were MPTP inh inactive.
For CN1CCN(c2ccc(-c3ccnn3C(=O)Nc3cccc(C(F)(F)F)c3)cc2)CC1 the results were OX1R antag-1 inactive, GPR7 antag inactive, CHO parental Ca inactive, MPTP inh 86.7, OX1R antag-2 inactive and MPTP counter 100.2.
`O=C1c2ccccc2C(Nc2cccc(C(F)(F)F)c2)N1Cc1ccco1` (configuration not stated) gave OX1R antag-1 inactive, GPR7 antag inactive, CHO parental Ca inactive, MPTP inh 63, OX1R antag-2 inactive and MPTP counter 33.
`N#C/C(=C\c1ccc(O)c(O)c1)S(=O)(=O)c1ccccc1` gave OX1R antag-1 inactive, GPR7 antag inactive, CHO parental Ca inactive, MPTP inh 90, OX1R antag-2 inactive and MPTP counter 70.
Cc1cccc(OCC(=O)Nc2nc3ccc([N+](=O)[O-])cc3s2)c1 was read as OX1R antag-1 40.7, GPR7 antag inactive, CHO parental Ca inactive, MPTP inh 66.7, OX1R antag-2 inactive and MPTP counter 87.4.
O=C(Nc1ccc(Br)cc1)/C(=C/c1cccc([N+](=O)[O-])c1)NC(=O)C1CCCCC1 was read as OX1R antag-1 inactive, GPR7 antag inactive, CHO parental Ca inactive, MPTP inh 90, OX1R antag-2 inactive and MPTP counter 84.
For O=C(C1CCCO1)N1CCN(S(=O)(=O)c2cc(C(F)(F)F)ccc2Cl)CC1 (configuration not stated) the results were MPTP inh inactive.
O=C(CCS(=O)(=O)Cc1ccc(Cl)cc1)NCCCN1CCN(c2ccccc2F)CC1 was read as OX1R antag-1 inactive, GPR7 antag inactive, CHO parental Ca inactive, MPTP inh 57.1, OX1R antag-2 inactive, MPTP counter inactive, MPTP abs DR inactive and MPTP counter DR inactive.
`CCCCC(=O)Nc1ncc([N+](=O)[O-])s1` gave OX1R antag-1 inactive, GPR7 antag inactive, CHO parental Ca inactive, MPTP inh inactive and OX1R antag-2 inactive.
Screening CSc1nc(N)nc(C2CC2)n1 returned OX1R antag-1 inactive, GPR7 antag inactive, CHO parental Ca inactive, MPTP inh inactive and OX1R antag-2 inactive.
`CCCCCCN1C=C/C(=C\C=C(C#N)C#N)c2ccccc21` gave OX1R antag-1 inactive, GPR7 antag inactive, CHO parental Ca inactive, MPTP inh 51.0, OX1R antag-2 inactive, MPTP counter inactive, MPTP abs DR 9.33 and MPTP counter DR <2.5.
Screening Cc1ccccc1CNc1ncnc2cc(Cl)ccc12 returned OX1R antag-1 inactive, GPR7 antag inactive, CHO parental Ca inactive, MPTP inh inactive and OX1R antag-2 inactive.
Cc1ccc(NC2CCCN(C(=O)c3ccccc3-c3ncc[nH]3)C2)cc1C (configuration not stated) was read as OX1R antag-1 inactive, GPR7 antag inactive, CHO parental Ca inactive, MPTP inh inactive and OX1R antag-2 inactive.
Screening Cc1ccc2nc(C)c3c(c2c1)OC(C(C)(Cl)Br)C3 (configuration not stated) returned OX1R antag-1 inactive, GPR7 antag inactive, CHO parental Ca inactive, MPTP inh inactive and OX1R antag-2 inactive.
`O=C(N/N=C/c1cc(Br)cc(Cl)c1O)c1ccc2c(c1)OCO2` gave OX1R antag-1 inactive, CHO parental Ca inactive, MPTP inh 55.2, OX1R antag-2 inactive and MPTP counter 65.7.
